Three compounds from ChEMBL document CHEMBL1773040, “Briarane diterpenes diminish COX-2 expression in human colon adenocarcinoma cells” (2011) can be followed below.

The source made the active and inactive calls. The calls are words filed in the database; no cut-off is given here.

Test [1] concerns Caco-2. Put plainly: Cytotoxicity against human Caco2 cells assessed as decrease in cell viability at 30 uM after 24 hrs by trypan blue exclusion assay. The format is functional. The procedure, abridged:
(§1)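 Caco-2 cells kept in MEM with 10% heat-inactivated FBS, penicillin G and streptomycin at 37 C, 5% CO2. Compounds given from a 5 mg/mL DMSO stock; exponentially growing cells seeded in complete medium with compound for 24 h. Floating and adherent cells pooled, mixed with 0.4% trypan blue, and stained/unstained cells counted by hemacytometer. Each experiment run three times.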

The subject of a further test is RAW264.7. The experiment in a line: Decrease in PMA-induced COX-2 mRNA expression in mouse RAW264.7 cells at 5 to 15 uM after 24 hrs by PCR analysis. The format is functional, cell-based. The procedure, abridged:
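RAW 264.7 monolayers stimulated with PMA and co-incubated with compound (0–15 μM) for 24 h. Total RNA isolated; equal RNA amounts reverse-transcribed to cDNA. COX-2 fragments amplified by PCR: 94 C 3 min, then 35 cycles of 94 C 30 s, 56 C 1 min, 78 C 30 s. GAPDH served as reference.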

The test system of test [2] is Caco-2. Put plainly: Cytotoxicity against human Caco2 cells assessed as decrease in cell viability at 15 uM after 24 hrs by trypan blue exclusion assay. The format is functional. The procedure, abridged:
as §1

For test [3], the system named is Caco-2. The experiment in a line: Cytotoxicity against human Caco2 cells assessed as decrease in cell viability at 5 to 30 uM after 24 hrs by trypan blue exclusion assay. Format: functional, cell-based. A digest of the protocol:
as §1

Test [4] deals with Caco-2. The experiment in a line: Decrease in PMA-induced COX-2 mRNA expression in human Caco2 cells at 10 to 15 uM after 24 hrs by PCR analysis. Format: functional, cell-based.
The subject of test [5] is Caco-2. The experiment in a line: Decrease in PMA-induced COX-2 mRNA expression in human Caco2 cells at 5 to 15 uM after 24 hrs by PCR analysis. The format is functional, cell-based.
Test [6] concerns Caco-2. Put plainly: Cytotoxicity against human Caco2 cells assessed as decrease in cell viability at 20 uM after 24 hrs by trypan blue exclusion assay. Format: functional. A digest of the protocol: as §1

As to `CCCCCCCC(=O)O[C@@H]1C[C@H](O)[C@@]2(C)C=C[C@@H](OC(C)=O)[C@@](C)(O)[C@@H]2[C@H](OC(C)=O)[C@]23O[C@@]2(C)C(=O)O[C@H]3/C=C\1C` [BRIALALEPOLIDE C], the Activity is 75% in the test with Caco-2 [1], 50% with Caco-2 [2] and “Dose-dependent effect” in the test on Caco-2 [3]. The outcome in the test with RAW264.7 and in the test with Caco-2 [4] was Active.
Turning to `CC(=O)O[C@@H]1C[C@H](O)[C@@]2(C)C=C[C@@H](OC(C)=O)[C@@](C)(O)[C@@H]2[C@H](OC(C)=O)[C@]23O[C@@]2(C)C(=O)O[C@H]3/C=C\1C` [BRIALALEPOLIDE A], the Activity in the test with Caco-2 [1] is 50%; in the test with Caco-2 [3] it was “Dose-dependent effect”. In addition, the outcome in the test with RAW264.7 and with Caco-2 [5] was inactive.
With `CCCCCC(=O)O[C@@H]1C[C@H](O)[C@@]2(C)C=C[C@@H](OC(C)=O)[C@@](C)(O)[C@@H]2[C@H](OC(C)=O)[C@]23O[C@@]2(C)C(=O)O[C@H]3/C=C\1C` [BRIALALEPOLIDE B], the result with RAW264.7 and in the test on Caco-2 [4] was Active. Besides, the Activity entry was “Dose-dependent effect” in the test on Caco-2 [3] and 50% in the test with Caco-2 [6].
